Values after ≈ are worked out from the molar mass of the structure shown. Positions of bridges follow the written chain, without caps; N, C: chain ends. Non-standard residues stand in square brackets, D forms with d. Residues, ends and D or L forms follow the SMILES beside them. *: point of attachment. Tetradecanoyl(3R-OH) = CCCCCCCCCCC[C@@H](O)CC(=O)*; Asp(3S-OH) = N[C@H](C(=O)O)[C@H](O)C(=O)O; Thr(4-Cl) = N[C@H](C(=O)O)[C@H](O)CCl; aThr = C[C@H](O)[C@H](N)C(=O)O; dDab = NCC[C@@H](N)C(=O)O; NHCH2CH2NMe2 = CN(C)CCN*; Dab = NCC[C@H](N)C(=O)O; Dhb = C/C=C(\N)C(=O)O; NHcPr = C1CC1N*
Tests used:
Candida albicans [1] = assay: In vivo efficacy against murine Candidiasis dosed four times by intraperitoneal administration post-infection using Reed and Muench method.; format: functional; settings: ip
How it was run: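 Systemic candidiasis in mice, with PSB and amphotericin B as positive controls. Analogues were given at 20, 10 and 5 mg/kg, four doses at 0, 4, 24 and 48 post-infection. ED50 is the dose giving 50% survival relative to untreated infected animals, calculated by the Reed and Muench method.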

Mus musculus [2] = assay: Compound was dosed four times to outbred, male ICR mice and signs of irritation (erythema, swelling, discoloration, necrosis and tail loss) were observed in tail irritation test; Yes; format: ADME, organism-based; settings: in vivo
Aspergillus fumigatus = assay: In vitro minimum inhibitory concentration (MIC) against Aspergillus fumigatus.; format: functional
How it was run: (§1)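 Tested against Candida albicans, Cryptococcus neoformans and Aspergillus fumigatus, with PSB as positive control. MIC is taken as the lowest drug concentration giving 90–100% inhibition of visible growth relative to drug-free controls.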

Cryptococcus neoformans = assay: In vitro minimum inhibitory concentration (MIC) against Cryptococcus neoformans.; format: functional; how it was run: as §1
Candida albicans [3] = assay: In vitro minimum inhibitory concentration (MIC) against Candida albicans.; format: functional; how it was run: as §1
Rattus norvegicus = assay: Toxicity at a dose of 50 mg/kg in rats; Death; format: organism-based; set-up: dose 50 mg/kg; settings: in vivo
Mus musculus [4] = assay: Toxicity at a dose of 75 mg/kg in mice; Death; settings: in vivo
Mus musculus [5] = assay: Toxicity at a dose of 100 mg/kg in mice; Death; settings: in vivo
Mus musculus [6] = assay: Survival extension of the mice against Aspergillosis infection at a dose of 20 mg/kg; format: functional
Mus musculus [7] = assay: Toxicity at a dose of 125 mg/kg in mice; Death; settings: in vivo
Mus musculus [8] = assay: In vivo efficacy against murine systemic Cryptococosis by intraperitoneal administration; format: functional; settings: ip
How it was run: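 Murine systemic cryptococcosis, ip dosing BID ×4 at 5.0, 1.25, 0.312 and 0.078 mg/kg. ED50 is the dose giving 50% survival relative to untreated infected animals.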

Mus musculus [9] = assay: In vivo efficacy against murine Candidiasis dosed four times by intraperitoneal administration post-infection using Reed and Muench method; Toxic; format: functional, organism-based
Mus musculus [10] = assay: Survival extension of the mice against Aspergillosis infection at a dose of 1 mg/kg; format: functional
How it was run: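 Murine systemic aspergillosis model, ip. The analogue was given BID at 50, 10 and 1 mg/kg, and survival extension of infected animals was recorded.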

| SMILES | ED50 (Candida albicans [1]) [mg/kg] | Tail vein toxicity (Mus musculus [2]) | MIC (Aspergillus fumigatus) [µg/mL] | MIC (Cryptococcus neoformans) [µg/mL] | MIC (Candida albicans [3]) [µg/mL] | Toxicity (Rattus norvegicus) | Toxicity (Mus musculus [4]) | Toxicity (Mus musculus [5]) | Survival extension (Mus musculus [6]) [%] | Toxicity (Mus musculus [7]) | ED50 (Mus musculus [8]) [mg/kg] | ED50 (Mus musculus [9]) | Survival extension (Mus musculus [10]) [%] |
| --- | --- | --- | --- | --- | --- | --- | --- | --- | --- | --- | --- | --- | --- |
| C/C=C1\NC(=O)[C@H]([C@H](C)O)NC(=O)[C@H](CCN)NC(=O)[C@H](CCCCN)NC(=O)[C@H](CC(N)=O)NC(=O)[C@@H](CCN)NC(=O)[C@@H](NC(=O)C[C@H](O)CCCCCCCCCCC)COC(=O)[C@H]([C@H](O)CCl)NC(=O)[C@H]([C@H](O)C(=O)O)NC1=O ({Tetradecanoyl(3R-OH)}-S[dDab]NK[Dab][aThr][Dhb][Asp(3S-OH)][Thr(4-Cl)]; ester 1-C) | < 0.8 | Active | 10 (≈ 8.29 µM) | < 0.01 | 2.5 (≈ 2.07 µM) | – | – | – | – | – | – | – | – |
| C/C=C1\NC(=O)[C@H]([C@H](C)O)NC(=O)[C@H](CCN)NC(=O)[C@H](CCCCN)NC(=O)[C@H](CC(=O)NCCCN(CC)CC)NC(=O)[C@@H](CCN)NC(=O)[C@@H](NC(=O)C[C@H](O)CCCCCCCCCCC)COC(=O)[C@H]([C@H](O)CCl)NC(=O)[C@H]([C@H](O)C(=O)O)NC1=O | < 4 | Active | > 20 | < 0.01 | 20 (≈ 15.2 µM) | – | – | – | – | – | – | – | – |
| C/C=C1\NC(=O)[C@H]([C@H](C)O)NC(=O)[C@H](CCN)NC(=O)[C@H](CCCCN)NC(=O)[C@H](CC(=O)O)NC(=O)[C@@H](CCN)NC(=O)[C@@H](NC(=O)C[C@H](O)CCCCCCCCCCC)COC(=O)[C@H]([C@H](O)CCl)NC(=O)[C@H]([C@H](O)C(=O)O)NC1=O [PSEUDOMYCIN B] ({Tetradecanoyl(3R-OH)}-S[dDab]DK[Dab][aThr][Dhb][Asp(3S-OH)][Thr(4-Cl)]; ester 1-C) | – | – | > 20 | 0.01 (≈ 0.00828 µM) | 0.625 (≈ 0.517 µM) | Death | Death | Death | 46 | Death | 1.8 | – | – |
| C/C=C1\NC(=O)[C@H]([C@H](C)O)NC(=O)[C@H](CCN)NC(=O)[C@H](CCCCN)NC(=O)[C@H](CC(=O)NCCCCCCC)NC(=O)[C@@H](CCN)NC(=O)[C@@H](NC(=O)C[C@H](O)CCCCCCCCCCC)COC(=O)[C@H]([C@H](O)CCl)NC(=O)[C@H]([C@H](O)C(=O)O)NC1=O | – | – | > 20 | 0.312 (≈ 0.239 µM) | 20 (≈ 15.3 µM) | – | – | – | – | – | – | Toxic | – |
| C/C=C1\NC(=O)[C@H]([C@H](C)O)NC(=O)[C@H](CCN)NC(=O)[C@H](CCCCN)NC(=O)[C@H](CC(=O)NC2CC2)NC(=O)[C@@H](CCN)NC(=O)[C@@H](NC(=O)C[C@H](O)CCCCCCCCCCC)COC(=O)[C@H]([C@H](O)CCl)NC(=O)[C@H]([C@H](O)C(=O)O)NC1=O ({Tetradecanoyl(3R-OH)}-S[dDab]D(NHcPr)K[Dab][aThr][Dhb][Asp(3S-OH)][Thr(4-Cl)]; ester 1-C) | < 5 | – | 20 (≈ 16 µM) | < 0.01 | 0.156 (≈ 0.125 µM) | – | – | Death | – | Death | 2.9 | – | 29 |
| C/C=C1\NC(=O)[C@H]([C@H](C)O)NC(=O)[C@H](CCN)NC(=O)[C@H](CCCCN)NC(=O)[C@H](CC(=O)NCCN)NC(=O)[C@@H](CCN)NC(=O)[C@@H](NC(=O)C[C@H](O)CCCCCCCCCCC)COC(=O)[C@H]([C@H](O)CCl)NC(=O)[C@H]([C@H](O)C(=O)O)NC1=O | < 5 | Active | 5 (≈ 4 µM) | < 0.01 | 10 (≈ 8 µM) | – | – | – | – | – | – | – | – |
| C/C=C1\NC(=O)[C@H]([C@H](C)O)NC(=O)[C@H](CCN)NC(=O)[C@H](CCCCN)NC(=O)[C@H](CC(=O)NCCC)NC(=O)[C@@H](CCN)NC(=O)[C@@H](NC(=O)C[C@H](O)CCCCCCCCCCC)COC(=O)[C@H]([C@H](O)CCl)NC(=O)[C@H]([C@H](O)C(=O)O)NC1=O | 6 | – | > 20 | 0.078 (≈ 0.0625 µM) | 1.25 (≈ 1 µM) | – | – | Death | – | Death | – | – | – |
| C/C=C1\NC(=O)[C@H]([C@H](C)O)NC(=O)[C@H](CCN)NC(=O)[C@H](CCCCN)NC(=O)[C@H](CC(=O)NCCN(C)C)NC(=O)[C@@H](CCN)NC(=O)[C@@H](NC(=O)C[C@H](O)CCCCCCCCCCC)COC(=O)[C@H]([C@H](O)CCl)NC(=O)[C@H]([C@H](O)C(=O)O)NC1=O ({Tetradecanoyl(3R-OH)}-S[dDab]D(NHCH2CH2NMe2)K[Dab][aThr][Dhb][Asp(3S-OH)][Thr(4-Cl)]; ester 1-C) | < 5 | – | 5 (≈ 3.91 µM) | < 0.01 | 0.156 (≈ 0.122 µM) | – | Death | Death | – | Death | 2.5 | – | 23 |

— ChEMBL document CHEMBL1134010, “Syntheses and antifungal activities of novel 3-amido bearing pseudomycin analogues” (Bioorg Med Chem Lett, 2001)
